Data taken from ChEMBL document CHEMBL1156083, “N,N-Diethyl-4-[(3-hydroxyphenyl)(piperidin-4-yl)amino] benzamide derivatives: the development of diaryl amino piperidines as potent delta opioid receptor agonists with in vivo anti-nociceptive activity in rodent models” (Bioorg Med Chem Lett, 2009).

Legend:
Mus musculus [1] = test: Antinociceptive activity against acetic acid-induced writhing response in iv dosed CD1 mouse after 20 mins; type: functional
Outline: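 CD1 mice received the compound intravenously at doses of 4 to 25 before the acetic acid-induced abdominal constriction (writhing) test. Writhing inhibition was scored 20 min after dosing and ED₅₀ was taken from the dose-response. A separate arm was pretreated with the delta-selective antagonist naltrindole.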

Rattus norvegicus [2] = test: Antihyperalgesic activity against carrageenan-induced inflammatory hyperalgesia in iv dosed Sprague-Dawley rat after 30 mins; type: functional
Outline: (§1)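 Sprague-Dawley rats with carrageenan-induced inflammatory hyperalgesia received the compound intravenously across a dose range of 3 to 30. Antinociceptive reversal was measured 30 min after dosing.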

[3] = Half life in rat; type: ADME, organism-based; details: in vivo
[4] = Bioavailability in rat; type: ADME, organism-based; details: in vivo
Rattus norvegicus [5] = test: Antihyperalgesic activity against carrageenan-induced inflammatory hyperalgesia in Sprague-Dawley rat at 30 umol/kg, iv after 30 mins; type: functional; outline: as §1
Mus musculus [6] = test: Toxicity in CD1 mouse assessed convulsant activity at 4 to 25 umol/kg, iv after 20 mins; type: organism-based; details: in vivo
Outline: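 CD1 mice were watched for convulsions during the acetic acid writhing experiment, at the intravenous doses used there (4 to 25) and 20 min after dosing.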

Rattus norvegicus [7] = test: Toxicity in Sprague-Dawley rat assessed convulsant activity at 3 to 30 umol/kg, iv after 30 mins; type: organism-based; details: in vivo, 0.5 h
Outline: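 Sprague-Dawley rats were watched for convulsions during the carrageenan hyperalgesia experiment, at the intravenous doses used there (3 to 30) and 30 min after dosing.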

Mus musculus [8] = test: Toxicity in CD1 mouse assessed hyperactivity at above 30 umol/kg, iv after 20 mins; type: organism-based; details: in vivo
Rattus norvegicus [9] = test: Toxicity in Sprague-Dawley rat assessed hyperactivity at above 30 umol/kg, iv after 30 mins; type: organism-based; details: in vivo, 0.5 h

Structure (SMILES)	Activity (Mus musculus [1]) [µmol/kg]	Activity (Rattus norvegicus [2])	half-life [3] [min]	bioavailability [4] [%]	ED50 (Rattus norvegicus [2]; Rattus norvegicus, Sprague-Dawley, iv, 0.5 h) [µmol/kg]	Activity (Rattus norvegicus [5]) [%]	Activity (Mus musculus [6])	Activity (Rattus norvegicus [7])	Activity (Mus musculus [8])	Activity (Rattus norvegicus [9])
CN1CC[C@]23c4c5ccc(O)c4O[C@H]2[C@@H](O)C=C[C@H]3[C@H]1C5 [MORPHINE]	1.5	3.1 µmol/kg								
CCN(CC)C(=O)c1ccc(N(c2cccc(O)c2)C2CCN(CCc3ccccc3)CC2)cc1		Dose-dependent effect	48	25	17.5	60	Non-toxic	Non-toxic	Non-toxic	Non-toxic
